Measured values published in ChEMBL document CHEMBL5058577, “EUbOPEN Chemogenomics Library 2 (Multiplex)” (2022).

Tested on: HEK-293T
Test: Multiplex assay against HEK293T
Format: toxicity, cell-based
Conditions: human
Method in brief: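 Live cells were stained at seeding with Hoechst33342, BioTracker Green Microtubule Cytoskeleton Dye, MitoTracker Red and Annexin V Alexa Fluor 680, then imaged on a CQ1 microscope at 37°C and 5% CO2 after compound addition. CellPathfinder machine-learning gating split cells into Hoechst high-intensity objects or normal cells. Normal cells were split into healthy, pyknosed or fragmented nuclei, and pyknosed cells into mitotic or apoptotic. Tubulin, mitochondrial-mass and membrane-permeability phenotypes are per cents of healthy-nucleus cells.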

[1] = 12 h, 1 µM, compound concentration 1 uM, replicate 1
[2] = 12 h, 1 µM, compound concentration 1 uM, replicate 2
[3] = 12 h, 10 µM, compound concentration 10 uM, replicate 1
[4] = 12 h, 10 µM, compound concentration 10 uM, replicate 2
[5] = 24 h, 1 µM, compound concentration 1 uM, replicate 1
[6] = 24 h, 1 µM, compound concentration 1 uM, replicate 2
[7] = 24 h, 10 µM, compound concentration 10 uM, replicate 1
[8] = 24 h, 10 µM, compound concentration 10 uM, replicate 2
[9] = 48 h, 1 µM, compound concentration 1 uM, replicate 1
[10] = 48 h, 1 µM, compound concentration 1 uM, replicate 2
[11] = 48 h, 10 µM, compound concentration 10 uM, replicate 1
[12] = 48 h, 10 µM, compound concentration 10 uM, replicate 2

For `C[C@@H]1CC(=O)Nc2cccc(-c3ccc4c(c3)c(-c3cnn(C)c3)nn4C)c2N1`, the “Population Apoptotic (%)” value [1] was 36%, the “Population Fragmented Nuclei (%)” value [1] was 7% and the “Population Healthy Nuclei (%)” value [1] was 76%. For the same compound, the “Population Hoechst High Intensity Objects (%)” value [1] was 7%, the “Population Membrane Permeable-Phenotype (%)” value [1] was 0% and the “Population Mitochondria Different-Phenotype (%)” value [1] was 51%. For the same compound, the “Population Mitotic Cells (%)” value [1] was 63%, the “Population Normal (%)” value [1] was 92% and the “Population Pyknosed Nuclei (%)” value [1] was 16%. For the same compound, the “Population Tubulin-Different-Phenotype (%)” value [1] was 39%, the “Total Cell Count” value [1] was 305 and the “Population Apoptotic (%)” value [2] was 60%. For the same compound, the “Population Fragmented Nuclei (%)” value [2] was 5%, the “Population Healthy Nuclei (%)” value [2] was 77% and the “Population Mitochondria Different-Phenotype (%)” value [2] was 65%. The “Population Mitotic Cells (%)” value [2] was 39%, the “Population Tubulin-Different-Phenotype (%)” value [2] was 26% and the “Total Cell Count” value [2] was 349. The “Population Apoptotic (%)” value [3] was 49%, the “Population Fragmented Nuclei (%)” value [3] was 8% and the “Population Healthy Nuclei (%)” value [3] was 74%. The “Population Hoechst High Intensity Objects (%)” value [3] was 5%, the “Population Membrane Permeable-Phenotype (%)” value [3] was 0% and the “Population Mitochondria Different-Phenotype (%)” value [3] was 72%. The “Population Mitotic Cells (%)” value [3] was 50%, the “Population Normal (%)” value [3] was 94% and the “Population Pyknosed Nuclei (%)” value [3] was 17%. The “Population Tubulin-Different-Phenotype (%)” value [3] was 62%, the “Total Cell Count” value [3] was 384 and the “Population Apoptotic (%)” value [4] was 38%. The “Population Fragmented Nuclei (%)” value [4] was 5%, the “Population Healthy Nuclei (%)” value [4] was 77% and the “Population Hoechst High Intensity Objects (%)” value [4] was 12%. For the same compound, the “Population Mitochondria Different-Phenotype (%)” value [4] was 86%, the “Population Mitotic Cells (%)” value [4] was 62% and the “Population Normal (%)” value [4] was 87%. For the same compound, the “Population Pyknosed Nuclei (%)” value [4] was 16%, the “Population Tubulin-Different-Phenotype (%)” value [4] was 56% and the “Total Cell Count” value [4] was 345. The “Population Apoptotic (%)” value [5] was 38%, the “Population Fragmented Nuclei (%)” value [5] was 10% and the “Population Healthy Nuclei (%)” value [5] was 74%. For the same compound, the “Population Hoechst High Intensity Objects (%)” value [5] was 7%, the “Population Membrane Permeable-Phenotype (%)” value [5] was 0% and the “Population Mitochondria Different-Phenotype (%)” value [5] was 37%. For the same compound, the “Population Mitotic Cells (%)” value [5] was 61%, the “Population Normal (%)” value [5] was 92% and the “Population Pyknosed Nuclei (%)” value [5] was 14%. The “Population Tubulin-Different-Phenotype (%)” value [5] was 20%, the “Total Cell Count” value [5] was 395 and the “Population Apoptotic (%)” value [6] was 50%. For the same compound, the “Population Fragmented Nuclei (%)” value [6] was 8%, the “Population Healthy Nuclei (%)” value [6] was 79% and the “Population Hoechst High Intensity Objects (%)” value [6] was 6%. For the same compound, the “Population Mitochondria Different-Phenotype (%)” value [6] was 48%, the “Population Mitotic Cells (%)” value [6] was 50% and the “Population Normal (%)” value [6] was 93%. The “Population Pyknosed Nuclei (%)” value [6] was 11%, the “Population Tubulin-Different-Phenotype (%)” value [6] was 16% and the “Total Cell Count” value [6] was 422. The “Population Apoptotic (%)” value [7] was 43%, the “Population Fragmented Nuclei (%)” value [7] was 9% and the “Population Healthy Nuclei (%)” value [7] was 76%. The “Population Hoechst High Intensity Objects (%)” value [7] was 2%, the “Population Membrane Permeable-Phenotype (%)” value [7] was 0% and the “Population Mitochondria Different-Phenotype (%)” value [7] was 62%. The “Population Mitotic Cells (%)” value [7] was 56%, the “Population Normal (%)” value [7] was 97% and the “Population Pyknosed Nuclei (%)” value [7] was 13%. For the same compound, the “Population Tubulin-Different-Phenotype (%)” value [7] was 37%, the “Total Cell Count” value [7] was 472 and the “Population Apoptotic (%)” value [8] was 57%. The “Population Fragmented Nuclei (%)” value [8] was 8%, the “Population Healthy Nuclei (%)” value [8] was 72% and the “Population Hoechst High Intensity Objects (%)” value [8] was 5%. The “Population Mitochondria Different-Phenotype (%)” value [8] was 68%, the “Population Mitotic Cells (%)” value [8] was 42% and the “Population Normal (%)” value [8] was 94%. For the same compound, the “Population Pyknosed Nuclei (%)” value [8] was 19%, the “Population Tubulin-Different-Phenotype (%)” value [8] was 28% and the “Total Cell Count” value [8] was 381. The “Population Apoptotic (%)” value [9] was 33%, the “Population Fragmented Nuclei (%)” value [9] was 11% and the “Population Healthy Nuclei (%)” value [9] was 80%. The “Population Hoechst High Intensity Objects (%)” value [9] was 1%, the “Population Membrane Permeable-Phenotype (%)” value [9] was 0% and the “Population Mitochondria Different-Phenotype (%)” value [9] was 23%. The “Population Mitotic Cells (%)” value [9] was 66%, the “Population Normal (%)” value [9] was 98% and the “Population Pyknosed Nuclei (%)” value [9] was 7%. The “Population Tubulin-Different-Phenotype (%)” value [9] was 13%, the “Total Cell Count” value [9] was 627 and the “Population Apoptotic (%)” value [10] was 30%. The “Population Fragmented Nuclei (%)” value [10] was 9%, the “Population Healthy Nuclei (%)” value [10] was 81% and the “Population Hoechst High Intensity Objects (%)” value [10] was 2%. For the same compound, the “Population Mitochondria Different-Phenotype (%)” value [10] was 30%, the “Population Mitotic Cells (%)” value [10] was 69% and the “Population Normal (%)” value [10] was 97%. For the same compound, the “Population Pyknosed Nuclei (%)” value [10] was 9%, the “Total Cell Count” value [10] was 593 and the “Population Apoptotic (%)” value [11] was 43%. For the same compound, the “Population Fragmented Nuclei (%)” value [11] was 13%, the “Population Healthy Nuclei (%)” value [11] was 80% and the “Population Hoechst High Intensity Objects (%)” value [11] was 4%. For the same compound, the “Population Membrane Permeable-Phenotype (%)” value [11] was 0%, the “Population Mitochondria Different-Phenotype (%)” value [11] was 44% and the “Population Mitotic Cells (%)” value [11] was 56%. The “Population Normal (%)” value [11] was 95%, the “Population Pyknosed Nuclei (%)” value [11] was 6% and the “Population Tubulin-Different-Phenotype (%)” value [11] was 16%. For the same compound, the “Total Cell Count” value [11] was 636, the “Population Apoptotic (%)” value [12] was 42% and the “Population Fragmented Nuclei (%)” value [12] was 12%. For the same compound, the “Population Healthy Nuclei (%)” value [12] was 78%, the “Population Hoechst High Intensity Objects (%)” value [12] was 2% and the “Population Mitochondria Different-Phenotype (%)” value [12] was 53%. The “Population Mitotic Cells (%)” value [12] was 57%, the “Population Normal (%)” value [12] was 97% and the “Population Pyknosed Nuclei (%)” value [12] was 9%. For the same compound, the “Population Tubulin-Different-Phenotype (%)” value [12] was 20% and the “Total Cell Count” value [12] was 521.
